From ChEMBL document CHEMBL1122494, “New selenium-75 labeled radiopharmaceuticals: selenonium analogues of dopamine” (J Med Chem, 1983)

How the values were obtained:
Type in all cases: ADME, organism-based
Rattus norvegicus [1] = assay: Distribution of Se-75 activity in Lung of female Sprague-Dawley Rat 5 min after iv administration of compound; settings: in vivo
Procedure, shortened: (§1)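 Female Sprague-Dawley rats (100-300 g), five per group, got [75Se]selenonium salt in 0.2 mL saline (5-6 μCi) by lateral tail vein. They were killed by cardioectomy under chloroform anesthesia at the stated time. A sample of the large organ was weighed and gamma counted, and counts were converted to % injected dose/g. Values are mean and SEM of five.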

Rattus norvegicus [2] = assay: Distribution of Se-75 activity in blood of female Sprague-Dawley Rat 15 min after iv administration of compound; settings: in vivo, 0.25 h
Procedure, shortened: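 Tail-vein injection of 5-6 μCi [75Se]selenonium salt in 0.2 mL saline into female Sprague-Dawley rats (100-300 g), five per group. Rats were killed by cardioectomy under chloroform anesthesia at the time point. Radioactivity was gamma counted and expressed as % injected dose/g, mean and SEM of five.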

Rattus norvegicus [3] = assay: Distribution of Se-75 activity in blood of female Sprague-Dawley Rat 240 min after iv administration of compound; settings: in vivo, 4 h
Procedure, shortened: (§2)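 Female Sprague-Dawley rats (100-300 g) got 5-6 μCi of [75Se]selenonium salt in 0.2 mL saline via lateral tail vein. Groups of five were anesthetized with chloroform at set times and killed by cardioectomy. Tissues were rinsed, blotted and weighed, then gamma-counted. Values are % injected dose per gram, mean and SEM of five.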

Rattus norvegicus [4] = assay: Distribution of Se-75 activity in blood of female Sprague-Dawley Rat 30 min after iv administration of compound; settings: in vivo, 0.5 h; procedure, shortened: as §2
Rattus norvegicus [5] = assay: Distribution of Se-75 activity in blood of female Sprague-Dawley Rat 5 min after iv administration of compound; settings: in vivo; procedure, shortened: as §2
Rattus norvegicus [6] = assay: Distribution of Se-75 activity in Adrenal of female Sprague-Dawley Rat 5 min after iv administration of compound; settings: in vivo
Procedure, shortened: (§3)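 Female Sprague-Dawley rats (100-300 g), five per group, got [75Se]selenonium salt by lateral tail vein: 0.2 mL saline with 5-6 μCi. Groups were killed by cardioectomy under chloroform anesthesia at the set times. The organ was taken intact, rinsed with saline, blotted, weighed and gamma counted. Values are % injected dose/g, mean and SEM of five.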

Rattus norvegicus [7] = assay: Distribution of Se-75 activity in Brain of female Sprague-Dawley Rat 15 min after iv administration of compound; settings: in vivo, 0.25 h
Rattus norvegicus [8] = assay: Distribution of Se-75 activity in Brain of female Sprague-Dawley Rat 30 min after iv administration of compound; settings: in vivo, 0.5 h
Rattus norvegicus [9] = assay: Distribution of Se-75 activity in Brain of female Sprague-Dawley Rat 5 min after iv administration of compound; settings: in vivo
Rattus norvegicus [10] = assay: Distribution of Se-75 activity in Brain of female Sprague-Dawley Rat 60 min after iv administration of compound; settings: in vivo, 1 h
Rattus norvegicus [11] = assay: Distribution of Se-75 activity in Heart of female Sprague-Dawley Rat 5 min after iv administration of compound; settings: in vivo; procedure, shortened: as §3
Rattus norvegicus [12] = assay: Distribution of Se-75 activity in Heart of female Sprague-Dawley Rat 60 min after iv administration of compound; settings: in vivo, 1 h; procedure, shortened: as §3
Rattus norvegicus [13] = assay: Distribution of Se-75 activity in Kidney of female Sprague-Dawley Rat 15 min after iv administration of compound; settings: in vivo, 0.25 h; procedure, shortened: as §3
Rattus norvegicus [14] = assay: Distribution of Se-75 activity in Kidney of female Sprague-Dawley Rat 30 min after iv administration of compound; settings: in vivo, 0.5 h; procedure, shortened: as §3
Rattus norvegicus [15] = assay: Distribution of Se-75 activity in Kidney of female Sprague-Dawley Rat 5 min after iv administration of compound; settings: in vivo; procedure, shortened: as §3
Rattus norvegicus [16] = assay: Distribution of Se-75 activity in Kidney of female Sprague-Dawley Rat 60 min after iv administration of compound; settings: in vivo, 1 h; procedure, shortened: as §3
Rattus norvegicus [17] = assay: Distribution of Se-75 activity in Liver of female Sprague-Dawley Rat 120 min after iv administration of compound; settings: in vivo, 2 h; procedure, shortened: as §1
Rattus norvegicus [18] = assay: Distribution of Se-75 activity in Liver of female Sprague-Dawley Rat 15 min after iv administration of compound; settings: in vivo, 0.25 h; procedure, shortened: as §1
Rattus norvegicus [19] = assay: Distribution of Se-75 activity in Liver of female Sprague-Dawley Rat 240 min after iv administration of compound; settings: in vivo, 4 h; procedure, shortened: as §1
Rattus norvegicus [20] = assay: Distribution of Se-75 activity in Lung of female Sprague-Dawley Rat 15 min after iv administration of compound; settings: in vivo, 0.25 h; procedure, shortened: as §1
Rattus norvegicus [21] = assay: Distribution of Se-75 activity in Lung of female Sprague-Dawley Rat 30 min after iv administration of compound; settings: in vivo, 0.5 h; procedure, shortened: as §1
Rattus norvegicus [22] = assay: Distribution of Se-75 activity in Heart of female Sprague-Dawley Rat 15 min after iv administration of compound; settings: in vivo, 0.25 h; procedure, shortened: as §3
Rattus norvegicus [23] = assay: Tissue radioactivity ratio in Heart to Blood 120 min after Intravenous Injection in rats; settings: other tissue, 2 h
Procedure, shortened: (§4)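 Same rat biodistribution: female Sprague-Dawley rats (100-300 g), 5-6 μCi [75Se]selenonium salt in 0.2 mL saline iv by tail vein, five per time point, killed by cardioectomy under chloroform. Ratios are tissue-to-tissue quotients of gamma-counted % injected dose per gram in each organ (adrenal, heart, kidney, liver, blood).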

Rattus norvegicus [24] = assay: Tissue radioactivity ratio in Heart to Blood 15 min after Intravenous Injection in rats; settings: other tissue, 0.25 h; procedure, shortened: as §4
Rattus norvegicus [25] = assay: Tissue radioactivity ratio in Heart to Blood 30 min after Intravenous Injection in rats; settings: other tissue, 0.5 h; procedure, shortened: as §4
Rattus norvegicus [26] = assay: Tissue radioactivity ratio in adrenal to Kidney 120 min after Intravenous Injection in rats; settings: in vivo, 2 h; procedure, shortened: as §4
Rattus norvegicus [27] = assay: Tissue radioactivity ratio in adrenal to Kidney 15 min after Intravenous Injection in rats; settings: in vivo, 0.25 h; procedure, shortened: as §4
Rattus norvegicus [28] = assay: Tissue radioactivity ratio in adrenal to Kidney 240 min after Intravenous Injection in rats; settings: in vivo, 4 h; procedure, shortened: as §4
Rattus norvegicus [29] = assay: Tissue radioactivity ratio in adrenal to Kidney 30 min after Intravenous Injection in rats; settings: in vivo, 0.5 h; procedure, shortened: as §4
Rattus norvegicus [30] = assay: Tissue radioactivity ratio in adrenal to Kidney 5 min after Intravenous Injection in rats; settings: in vivo; procedure, shortened: as §4
Rattus norvegicus [31] = assay: Tissue radioactivity ratio in adrenal to Liver 120 min after Intravenous Injection in rats; settings: in vivo, 2 h; procedure, shortened: as §4
Rattus norvegicus [32] = assay: Tissue radioactivity ratio in adrenal to Liver 15 min after Intravenous Injection in rats; settings: in vivo, 0.25 h; procedure, shortened: as §4
Rattus norvegicus [33] = assay: Tissue radioactivity ratio in adrenal to Liver 240 min after Intravenous Injection in rats; settings: in vivo, 4 h; procedure, shortened: as §4
Rattus norvegicus [34] = assay: Tissue radioactivity ratio in adrenal to Liver 5 min after Intravenous Injection in rats; settings: in vivo; procedure, shortened: as §4
Rattus norvegicus [35] = assay: Tissue radioactivity ratio in adrenal to Liver 60 min after Intravenous Injection in rats; settings: in vivo, 1 h; procedure, shortened: as §4
Rattus norvegicus [36] = assay: Tissue radioactivity ratio in adrenal to blood 120 min after Intravenous Injection in rats; settings: other tissue, 2 h; procedure, shortened: as §4
Rattus norvegicus [37] = assay: Tissue radioactivity ratio in adrenal to blood 15 min after Intravenous Injection in rats; settings: other tissue, 0.25 h; procedure, shortened: as §4
Rattus norvegicus [38] = assay: Tissue radioactivity ratio in adrenal to blood 240 min after Intravenous Injection in rats; settings: other tissue, 4 h; procedure, shortened: as §4
Rattus norvegicus [39] = assay: Tissue radioactivity ratio in adrenal to blood 30 min after Intravenous Injection in rats; settings: other tissue, 0.5 h; procedure, shortened: as §4
Rattus norvegicus [40] = assay: Tissue radioactivity ratio in adrenal to blood 5 min after Intravenous Injection in rats; settings: other tissue; procedure, shortened: as §4
Rattus norvegicus [41] = assay: Tissue radioactivity ratio in adrenal to blood 60 min after Intravenous Injection in rats; settings: other tissue, 1 h; procedure, shortened: as §4
Rattus norvegicus [42] = assay: Tissue radioactivity ratio in adrenal to Kidney 60 min after Intravenous Injection in rats; settings: in vivo, 1 h; procedure, shortened: as §4

## C[Se+](C)CCc1ccc(O)c(O)c1.[Cl-]
Rattus norvegicus [1]
  Dose/g: 1.25%
Rattus norvegicus [2]
  Dose/g: 0.3%
Rattus norvegicus [3]
  Dose/g: 0.05%
Rattus norvegicus [4]
  Dose/g: 0.28%
Rattus norvegicus [5]
  Dose/g: 0.35%
Rattus norvegicus [6]
  Dose/g: 0.78%
Rattus norvegicus [7]
  Dose/g: 0.01%
Rattus norvegicus [8]
  Dose/g: 0.01%
Rattus norvegicus [9]
  Dose/g: 0.02%
Rattus norvegicus [10]
  Dose/g: 0.01%
Rattus norvegicus [11]
  Dose/g: 2.37%
Rattus norvegicus [12]
  Dose/g: 0.46%
Rattus norvegicus [13]
  Dose/g: 1.07%
Rattus norvegicus [14]
  Dose/g: 1.07%
Rattus norvegicus [15]
  Dose/g: 2.65%
Rattus norvegicus [16]
  Dose/g: 0.59%
Rattus norvegicus [17]
  Dose/g: 0.32%
Rattus norvegicus [18]
  Dose/g: 2%
Rattus norvegicus [19]
  Dose/g: 0.23%
Rattus norvegicus [20]
  Dose/g: 1.14%
Rattus norvegicus [21]
  Dose/g: 0.83%
Rattus norvegicus [22]
  Dose/g: 1.58%
Rattus norvegicus [23]
  Ratio: 2.62
Rattus norvegicus [24]
  Ratio: 5.27
Rattus norvegicus [25]
  Ratio: 3.86
Rattus norvegicus [26]
  Ratio: 2.52
Rattus norvegicus [27]
  Ratio: 0.81
Rattus norvegicus [28]
  Ratio: 3.28
Rattus norvegicus [29]
  Ratio: 0.81
Rattus norvegicus [30]
  Ratio: 0.29
Rattus norvegicus [31]
  Ratio: 2.28
Rattus norvegicus [32]
  Ratio: 0.43
Rattus norvegicus [33]
  Ratio: 2.56
Rattus norvegicus [34]
  Ratio: 0.42
Rattus norvegicus [35]
  Ratio: 1.04
Rattus norvegicus [36]
  Ratio: 9.12
Rattus norvegicus [37]
  Ratio: 2.9
Rattus norvegicus [38]
  Ratio: 11.8
Rattus norvegicus [39]
  Ratio: 3.07
Rattus norvegicus [40]
  Ratio: 2.22
Rattus norvegicus [41]
  Ratio: 4.83
Rattus norvegicus [42]
  Ratio: 1.47
